In ChEMBL document CHEMBL1817602, “Synthesis of benzo[3,4]azepino[1,2-b]isoquinolin-9-ones from 3-arylisoquinolines via ring closing metathesis and evaluation of topoisomerase I inhibitory activity, cytotoxicity and docking study” (Bioorg Med Chem, 2011):
Activity calls are given as the source filed them. No cut-off for these calls is given here.

Key:
[1] = species on record: Bos taurus; assay: Inhibition of calf thymus topoisomerase 1-mediated relaxation of supercoiled pBR322 DNA at 20 to 100 uM after 30 mins using ethidium bromide staining by UV-light transillumination analysis
In short: (§1)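 Plasmid pBR322 (200 ng) with 0.3 U calf thymus topo I, compound at final 20 or 100 μM, 37 °C for 30 min in relaxation buffer (35 mM Tris–HCl pH 8.0, 72 mM KCl, MgCl2, DTT, spermidine, 0.01% BSA). Stopped with SDS loading mix, run on 1% agarose in TBE for 10 h, stained with ethidium bromide (0.5 μg/mL), and UV-visualized and quantitated. Scored semiquantitatively against camptothecin.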

[2] = tested on: SK-OV-3; assay: Cytotoxicity against human SKOV3 cells after 48 hrs by MTT assay; format: functional, cell-based; settings: SK-OV-3, 48 h
In short: (§2)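 Cells seeded at 10^5 cells/mL in 100 µL RPMI-1640 with 10% FBS; compounds added at various concentrations after 24 h and incubated 48 h. MTT (5 mg/mL stock in PBS, 50 µL per well) was added for a further incubation. Medium was discarded, formazan dissolved in DMSO, and absorbance read at 540 nm.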

[3] = tested on: SK-MEL-2; assay: Cytotoxicity against human SK-MEL-2 cells after 48 hrs by MTT assay; format: functional, cell-based; settings: SK-MEL-2, 48 h; in short: as §2
[4] = tested on: A549; assay: Cytotoxicity against human A549 cells after 48 hrs by MTT assay; format: functional, cell-based; settings: A549, 48 h; in short: as §2
[5] = tested on: HCT-15; assay: Cytotoxicity against human HCT15 cells after 48 hrs by MTT assay; format: functional, cell-based; settings: HCT-15, 48 h; in short: as §2
[6] = species on record: Bos taurus; assay: Inhibition of calf thymus topoisomerase 1-mediated relaxation of supercoiled pBR322 DNA at 20 to 100 uM after 30 mins using ethidium bromide staining by UV-light transillumination analysis relative to camptothecin; in short: as §1

Row | SMILES | inhibition [1] | IC50 [2] [µM] | IC50 [3] [µM] | IC50 [4] [µM] | IC50 [5] [µM] | inhibition [6]
1 | C=CCn1c(-c2cc(OC)c(OC)cc2C=O)cc2ccccc2c1=O | Active | 85.5 | 67.6 | 76.3 | 77.5 | 
2 | C=CCn1c(-c2cc3c(cc2C=O)OCO3)cc2ccc(OC)c(OC)c2c1=O | Active | 61.7 | 71.2 | 85.1 | 63.9 | 
3 | COCOCc1cc(OC)c(OC)cc1-c1cc2ccccc2c(=O)[nH]1 | Active | 87.7 | 55.2 | 85.1 | 73.7 | 
4 | COCOCc1cc(OC)ccc1-c1cc2ccccc2c(=O)[nH]1 | Active | 75.5 | 97.6 | 45.3 | 27.5 | 
5 | COc1cc2c(cc1OC)-c1cc3ccccc3c(=O)n1CC=C2 | Active | 11 | 6.23 | 14.8 | 21.3 | 
6 | C=CCn1c(-c2cc3c(cc2C=C)OCO3)cc2ccccc2c1=O | Active | 13.6 | 9.36 | 19.3 | 11.2 | 
7 | COc1ccc2c(c1)C=CCn1c-2cc2ccccc2c1=O | Active | 24.3 | 7.74 | 6.48 | 12.6 | 
8 | C=CCn1c(-c2ccc(OC)cc2C=C)cc2ccccc2c1=O | Active | 43.8 | 11.6 | 17.2 | 22.8 | 
9 | COCOCc1cc2c(cc1-c1cc3ccccc3c(=O)[nH]1)OCO2 |  | 22.9 | 64.5 | 7.93 | 13.1 | Active
10 | O=c1c2ccccc2cc2n1CC=Cc1cc3c(cc1-2)OCO3 | Active | 29.1 | 28.6 | 17.1 | 20.1 | 
11 | COc1ccc2cc3n(c(=O)c2c1OC)CC=Cc1cc2c(cc1-3)OCO2 | Active | 2.8 | 2.54 | 7.45 | 6.34 | 
12 | C=CCn1c(-c2cc(OC)c(OC)cc2C=C)cc2ccccc2c1=O | Active | 35.5 | 47.7 | 43.2 | 75.2 | 
13 | C=CCn1c(-c2cc3c(cc2COCOC)OCO3)cc2ccccc2c1=O | Active | 29.5 | 15.4 | 19.8 | 36.1 | 
14 | C=CCn1c(-c2cc(OC)c(OC)cc2COCOC)cc2ccccc2c1=O | Active | 37.7 | 75 | 88.1 | 78.7 | 
15 | C=CCn1c(-c2ccc(OC)cc2COCOC)cc2ccccc2c1=O | Active | > 100 | 42.6 | > 100 | 27.8 | 
16 | C=CCn1c(-c2cc3c(cc2C=O)OCO3)cc2ccccc2c1=O | Active | 56.9 | > 100 | 87.5 | 54.1 | 
17 | CC[C@@]1(O)C(=O)OCc2c1cc1n(c2=O)Cc2cc3ccccc3nc2-1 [CAMPTOTHECIN] | Active | 2.54 | 7.86 | 0.091 | 0.166 | 
18 | C=CCn1c(-c2cc3c(cc2C=C)OCO3)cc2ccc(OC)c(OC)c2c1=O | inactive | > 100 | > 100 | > 100 | > 100 | 
19 | C=CCn1c(-c2ccc(OC)cc2C=O)cc2ccccc2c1=O | Active | 65.5 | 88.9 | 88.1 | 56.5 | 
20 | C=CCn1c(-c2cc3c(cc2COCOC)OCO3)cc2ccc(OC)c(OC)c2c1=O | inactive | > 100 | 27.4 | 29.9 | 28.2 | 
